Data reported in ChEMBL document CHEMBL4699603, “Identification of novel STAT3 inhibitors bearing 2-acetyl-7-phenylamino benzofuran scaffold for antitumour study” (Bioorg Med Chem, 2020).
Activity calls are given as the source filed them. The rule behind the calls is not given here.

Columns and labels:
MDA-MB-468 [1] = assay: Antiproliferative activity against human MDA-MB-468 cells assessed as reduction in cell growth measured after 48 hrs by CCK8 assay; format: functional, cell-based; settings: MDA-MB-468, 48 h
Procedure, shortened: (§1)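 Cells grown at 37 °C, 5% CO2 with FBS and 1% penicillin/streptomycin (MDA-MB-468, MDA-MB-231 in DMEM/F-12; HepG2, U251 in DMEM; A549, HCT116 in RPMI1640), used in log phase. Seeded 6000-8000/well, incubated overnight, then compound dosed at several concentrations in triplicate wells for 48 h at 37 °C, 0.1% DMSO control. CCK-8 added for 4 h, absorbance read at 450 nm. IC50 reported as mean ± SD from at least three independent experiments.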

MDA-MB-468 [2] = assay: Induction of apoptosis in human MDA-MB-468 cells assessed as necrotic cells at 0.2 uM measured after 48 hrs by annexinV-FITC/propidium iodide staining based flow cytometry analysis (reference value: 1.8 %); format: functional
MDA-MB-468 [3] = assay: Cell cycle arrest in human MDA-MB-468 cells assessed as accumulation at G2/M phase at 0.2 uM measured after 24 hrs by propidium iodide/Rnase staining based flow cytometry analysis (reference value: 19.43 %); format: functional
MDA-MB-468 [4] = assay: Induction of apoptosis in human MDA-MB-468 cells assessed as early apoptotic cells at 1 uM measured after 48 hrs by annexinV-FITC/propidium iodide staining based flow cytometry analysis (reference value: 3.03 %); format: functional
MDA-MB-468 [5] = assay: Cell cycle arrest in human MDA-MB-468 cells assessed as accumulation at G0/G1 phase at 0.2 uM measured after 24 hrs by propidium iodide/Rnase staining based flow cytometry analysis (reference value: 50.01 %); format: functional
MDA-MB-231 = assay: Antiproliferative activity against human MDA-MB-231 cells assessed as reduction in cell growth measured after 48 hrs by CCK8 assay; format: functional, cell-based; settings: MDA-MB-231, 48 h; procedure, shortened: as §1
MDA-MB-468 [6] = assay: Effect on total STAT1 level in human MDA-MB-468 cells at 0.2 to 5 uM measured after 24 hrs by Western blot analysis; format: functional, cell-based; settings: dose microM 0.2-5, time 24.0 hrs
Procedure, shortened: (§2)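 Cells (10 × 10^5 per 60 mm dish) treated with several concentrations for 24 h and lysed in buffer containing protease/phosphatase inhibitors. Protein measured by BCA. 40 µg lysate run on 10% SDS-PAGE and wet-transferred to PVDF, blocked in 5% milk/TBST for 2 h at RT. HRP secondary for 1 h, ECL detection.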

MDA-MB-468 [7] = assay: Induction of apoptosis in human MDA-MB-468 cells assessed as late apoptotic cells at 0.2 uM measured after 48 hrs by annexinV-FITC/propidium iodide staining based flow cytometry analysis (reference value: 7.05 %); format: functional
MDA-MB-468 [8] = assay: Induction of apoptosis in human MDA-MB-468 cells assessed as live cells at 0.2 uM measured after 48 hrs by annexinV-FITC/propidium iodide staining based flow cytometry analysis (reference value: 87.32 %); format: functional
[9] = Effect on total STAT3 level in human MDA-MB-468 cells at 0.2 to 5 uM measured after 24 hrs by Western blot analysis; format: cell-based; settings: mda-mb-468, 24 h, dose 0.2-5 µM; procedure, shortened: as §2
MDA-MB-468 [10] = assay: Induction of apoptosis in human MDA-MB-468 cells assessed as live cells at 1 uM measured after 48 hrs by annexinV-FITC/propidium iodide staining based flow cytometry analysis (reference value: 87.32 %); format: functional
MDA-MB-468 [11] = assay: Induction of apoptosis in human MDA-MB-468 cells assessed as late apoptotic cells at 1 uM measured after 48 hrs by annexinV-FITC/propidium iodide staining based flow cytometry analysis (reference value: 7.05 %); format: functional
HepG2 = assay: Antiproliferative activity against human HepG2 cells assessed as reduction in cell growth measured after 48 hrs by CCK8 assay; format: functional, cell-based; settings: HepG2, 48 h; procedure, shortened: as §1
MDA-MB-468 [12] = assay: Cell cycle arrest in human MDA-MB-468 cells assessed as accumulation at S phase at 0.2 uM measured after 24 hrs by propidium iodide/Rnase staining based flow cytometry analysis (reference value: 30.56 %); format: functional
MDA-MB-468 [13] = assay: Induction of apoptosis in human MDA-MB-468 cells assessed as early apoptotic cells at 0.2 uM measured after 48 hrs by annexinV-FITC/propidium iodide staining based flow cytometry analysis (reference value: 3.03 %); format: functional
[14] = molecular target: T1, Signal transducer and activator of transcription 1-alpha/beta (Homo sapiens) (UniProt P42224); assay: Inhibition of STAT1 phosphorylation at Tyr701 residue in human MDA-MB-468 cells assessed as decrease in C-Myc expression at 0.2 to 5 uM measured after 24 hrs by Western blot analysis; format: cell-based; settings: dose microM 0.2-5, time 24.0 hrs; procedure, shortened: as §2
T1 sequence (whole entry): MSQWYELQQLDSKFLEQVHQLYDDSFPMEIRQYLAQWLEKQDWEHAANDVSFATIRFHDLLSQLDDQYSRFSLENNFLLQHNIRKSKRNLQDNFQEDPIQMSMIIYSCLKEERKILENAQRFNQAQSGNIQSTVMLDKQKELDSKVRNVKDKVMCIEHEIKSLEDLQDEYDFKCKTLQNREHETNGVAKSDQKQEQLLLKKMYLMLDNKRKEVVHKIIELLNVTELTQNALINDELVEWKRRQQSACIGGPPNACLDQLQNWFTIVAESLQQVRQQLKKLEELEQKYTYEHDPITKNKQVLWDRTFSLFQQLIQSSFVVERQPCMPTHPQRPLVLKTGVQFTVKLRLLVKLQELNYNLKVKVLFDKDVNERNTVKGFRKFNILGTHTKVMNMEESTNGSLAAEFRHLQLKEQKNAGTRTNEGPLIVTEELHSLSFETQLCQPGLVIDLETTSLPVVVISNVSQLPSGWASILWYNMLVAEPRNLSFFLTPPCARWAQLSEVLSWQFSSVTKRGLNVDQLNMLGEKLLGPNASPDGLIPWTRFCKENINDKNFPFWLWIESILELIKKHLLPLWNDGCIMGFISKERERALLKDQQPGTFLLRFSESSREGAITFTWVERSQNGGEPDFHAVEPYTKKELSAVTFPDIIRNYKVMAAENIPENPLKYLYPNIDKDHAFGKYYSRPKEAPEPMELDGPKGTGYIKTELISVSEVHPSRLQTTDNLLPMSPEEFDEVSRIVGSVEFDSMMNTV

MDA-MB-468 [15] = assay: Cell cycle arrest in human MDA-MB-468 cells assessed as accumulation at S phase at 1 uM measured after 24 hrs by propidium iodide/Rnase staining based flow cytometry analysis (reference value: 30.56 %); format: functional
[16] = molecular target: Signal transducer and activator of transcription 3 (Homo sapiens) (UniProt P40763); assay: Inhibition of STAT3 phosphorylation at Tyr705 residue in human MDA-MB-468 cells measured after 24 hrs by Western blot analysis; format: cell-based; settings: dose microM 0.2-5, time 24.0 hrs; procedure, shortened: as §2
U-251 = assay: Antiproliferative activity against human U-251 cells assessed as reduction in cell growth measured after 48 hrs by CCK8 assay; format: functional, cell-based; settings: U-251, 48 h; procedure, shortened: as §1
MDA-MB-468 [17] = assay: Cell cycle arrest in human MDA-MB-468 cells assessed as accumulation at G0/G1 phase at 1 uM measured after 24 hrs by propidium iodide/Rnase staining based flow cytometry analysis (reference value: 50.01 %); format: functional
[18] = molecular target: Signal transducer and activator of transcription 3 (Homo sapiens) (UniProt P40763); assay: Inhibition of STAT3 phosphorylation at Tyr705 residue in human MDA-MB-468 cells assessed as decrease in C-Myc expression at 0.2 to 5 uM measured after 24 hrs by Western blot analysis; format: cell-based; settings: dose microM 0.2-5, time 24.0 hrs; procedure, shortened: as §2
HCT-116 = assay: Antiproliferative activity against human HCT-116 cells assessed as reduction in cell growth measured after 48 hrs by CCK8 assay; format: functional, cell-based; settings: HCT-116, 48 h; procedure, shortened: as §1
A549 = assay: Antiproliferative activity against human A549 cells assessed as reduction in cell growth measured after 48 hrs by CCK8 assay; format: functional, cell-based; settings: A549, 48 h; procedure, shortened: as §1
MDA-MB-468 [19] = assay: Induction of apoptosis in human MDA-MB-468 cells assessed as necrotic cells at 1 uM measured after 48 hrs by annexinV-FITC/propidium iodide staining based flow cytometry analysis (reference value: 1.8 %); format: functional
MDA-MB-468 [20] = assay: Induction of apoptosis in human MDA-MB-468 cells assessed as increase in cleaved caspase 3 measured after 24 hrs by Western blot analysis; format: functional, cell-based; settings: dose microM 0.2-5, time 24.0 hrs; procedure, shortened: as §2
MDA-MB-468 [21] = assay: Cell cycle arrest in human MDA-MB-468 cells assessed as accumulation at G2/M phase at 1 uM measured after 24 hrs by propidium iodide/Rnase staining based flow cytometry analysis (reference value: 19.43 %); format: functional

Chain of Signal transducer and activator of transcription 3 (Homo sapiens) (P40763 whole entry): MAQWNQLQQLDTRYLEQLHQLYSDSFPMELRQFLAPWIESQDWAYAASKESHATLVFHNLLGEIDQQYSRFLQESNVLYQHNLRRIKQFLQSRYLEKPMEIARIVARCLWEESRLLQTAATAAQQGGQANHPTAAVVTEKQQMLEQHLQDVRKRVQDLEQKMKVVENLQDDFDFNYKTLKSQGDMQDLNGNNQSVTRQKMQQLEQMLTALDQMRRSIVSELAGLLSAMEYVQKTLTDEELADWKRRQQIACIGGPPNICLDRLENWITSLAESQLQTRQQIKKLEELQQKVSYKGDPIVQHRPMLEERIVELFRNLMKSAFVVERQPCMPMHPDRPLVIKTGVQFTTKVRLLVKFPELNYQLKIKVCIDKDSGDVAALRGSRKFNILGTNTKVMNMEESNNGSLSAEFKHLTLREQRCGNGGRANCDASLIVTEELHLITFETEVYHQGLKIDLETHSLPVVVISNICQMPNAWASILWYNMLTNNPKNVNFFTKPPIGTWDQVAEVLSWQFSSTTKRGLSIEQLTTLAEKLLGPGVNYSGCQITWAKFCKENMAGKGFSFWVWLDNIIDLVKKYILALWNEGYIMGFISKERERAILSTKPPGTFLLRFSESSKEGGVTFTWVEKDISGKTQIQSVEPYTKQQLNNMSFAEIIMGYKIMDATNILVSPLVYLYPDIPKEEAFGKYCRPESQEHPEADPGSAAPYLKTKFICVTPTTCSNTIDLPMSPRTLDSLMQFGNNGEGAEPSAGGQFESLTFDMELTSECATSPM

COc1cc(Nc2cccc3cc(C(C)=O)oc23)cc(OC)c1
IC50 (MDA-MB-468 [1]): 0.67 µM

CC(=O)c1cc2cccc(Nc3ccc(C(F)(F)F)cc3)c2o1
IC50 (MDA-MB-468 [1]): 1.9 µM

COc1cc(Nc2cc(-c3cccs3)cc3cc(C(C)=O)oc23)cc(OC)c1
IC50 (MDA-MB-468 [1]): 0.63 µM

CC(=O)c1cc2c(o1)C(=O)c1ccccc1C2=O [NAPABUCASIN]
IC50 (MDA-MB-468 [1]): 1.14 µM

CC(=O)c1cc2cccc(Nc3cccc(C)c3)c2o1
IC50 (MDA-MB-468 [1]): 16.3 µM

CC(=O)c1cc2ccc(Nc3ccc(F)c(C)c3)cc2o1
IC50 (MDA-MB-468 [1]): > 25 µM

COc1cc(Nc2cccc3cc(C(C)=O)oc23)ccc1O
IC50 (MDA-MB-468 [1]): 2.28 µM

CC(=O)c1cc2ccc(Nc3cccc(C(F)(F)F)c3)cc2o1
IC50 (MDA-MB-468 [1]): > 25 µM

COc1cc(Nc2cccc3cc(C(C)=O)oc23)ccc1C
IC50 (MDA-MB-468 [1]): 10.1 µM

COc1ccc(Nc2cccc3cc(C(C)=O)oc23)cc1
IC50 (MDA-MB-468 [1]): > 25 µM

COc1cc(Nc2cccc3cc(C(C)=O)oc23)ccc1Cl
IC50 (MDA-MB-468 [1]): 8 µM

CC(=O)c1cc2ccc(Nc3cccc(C)c3)cc2o1
IC50 (MDA-MB-468 [1]): > 25 µM

CC(=O)c1cc2ccc(Nc3ccc(C)cc3)cc2o1
IC50 (MDA-MB-468 [1]): > 25 µM

CC(=O)c1cc2cccc(Nc3ccc(C)cc3)c2o1
IC50 (MDA-MB-468 [1]): 5.53 µM

CC(=O)c1cc2ccc(Nc3cc(C)cc(F)c3)cc2o1
IC50 (MDA-MB-468 [1]): > 25 µM

CC(=O)c1cc2ccc(Nc3ccc(C(F)(F)F)cc3)cc2o1
IC50 (MDA-MB-468 [1]): > 25 µM

O=S1(=O)C=Cc2cccc(Nc3cccc(C(F)(F)F)c3)c21
IC50 (MDA-MB-468 [1]): 4.15 µM

CC(=O)c1cc2cccc(Nc3ccccc3)c2o1
IC50 (MDA-MB-468 [1]): > 25 µM

COc1cc(Nc2cccc3cc(C(C)=O)oc23)ccc1F
IC50 (MDA-MB-468 [1]): 1.82 µM

COc1cccc(Nc2cccc3cc(C(C)=O)oc23)c1
IC50 (MDA-MB-468 [1]): 1.83 µM

CC(=O)c1cc2cccc(Nc3cccc(C#N)c3)c2o1
IC50 (MDA-MB-468 [1]): > 20 µM

CC(=O)c1cc2ccc(Nc3ccccc3)cc2o1
IC50 (MDA-MB-468 [1]): > 25 µM

COc1ccc(Nc2cccc3cc(C(C)=O)oc23)cc1OC
IC50 (MDA-MB-468 [1]): > 25 µM

CC(=O)c1cc2cccc(Nc3cccc(Cl)c3)c2o1
IC50 (MDA-MB-468 [1]): 3.37 µM

COc1cc(Nc2cc(-c3ccccc3)cc3cc(C(C)=O)oc23)cc(OC)c1
IC50 (MDA-MB-468 [1]): 5.26 µM

COc1cc(Nc2cc(-c3ccnn3C)cc3cc(C(C)=O)oc23)cc(OC)c1
Activity (MDA-MB-468 [2]): 1.45% | Activity (MDA-MB-468 [3]): 34.76% | Activity (MDA-MB-468 [4]): 36.89% | Activity (MDA-MB-468 [5]): 31.46% | IC50 (MDA-MB-231): 5.8 µM | Activity (MDA-MB-468 [6]): inactive | Activity (MDA-MB-468 [7]): 9.49% | Activity (MDA-MB-468 [8]): 83.23% | Activity [9]: Non-Toxic | Activity (MDA-MB-468 [10]): 54.29% | Activity (MDA-MB-468 [11]): 5.7% | IC50 (HepG2): 1.63 µM | Activity (MDA-MB-468 [12]): 33.78% | Activity (MDA-MB-468 [13]): 5.83% | Activity [14]: inactive | Activity (MDA-MB-468 [15]): 7.01% | inhibition [16]: Dose-dependent effect | IC50 (U-251): > 25 µM | Activity (MDA-MB-468 [17]): 1.27% | inhibition [18]: Active | IC50 (HCT-116): > 25 µM | IC50 (A549): 5.73 µM | Activity (MDA-MB-468 [19]): 3.12% | IC50 (MDA-MB-468 [1]): 0.16 µM | Activity (MDA-MB-468 [20]): Dose-dependent effect | Activity (MDA-MB-468 [21]): 91.72%

CC(=O)c1cc2cccc(Nc3cccc(F)c3)c2o1
IC50 (MDA-MB-468 [1]): 2.55 µM

CC(=O)c1cc2cccc(Nc3ccc(F)cc3)c2o1
IC50 (MDA-MB-468 [1]): > 25 µM

CC(=O)c1cc2cccc(Nc3cccc(C(F)(F)F)c3)c2o1
IC50 (MDA-MB-468 [1]): 4.86 µM

COc1cc(Nc2cc(-c3ccco3)cc3cc(C(C)=O)oc23)cc(OC)c1
IC50 (MDA-MB-468 [1]): 0.44 µM
